TLR4-MyD88 BLA: blocks binding of human TLR4 to MyD88 | O00206+Q99836 | HeLa CL3-4 TLR4/MyD88 BLA complementation, FRET ratio | inhibition, % at 8.4 µM | 200,000 compounds, 0.18% hits | AID 861; in the data active means inhibition above about 25%;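 further: 0% = vehicle and 100% = reference inhibitor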
SKN-1 block: inhibitors of C. elegans SKN-1; C. elegans VP596 Pgst-4::GFP/RFP ratio, acrylamide-induced, 24 h; inhibition, % at 21.8 µM; 360,000 compounds, 0.49% hits;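 active means interference check ratio from 0.5 to 1.5 plus GFP to RFP signal ratio inhibition reaching or exceeding a fixed threshold, cut at about 30% in these data, passing the limit was not always enough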
TLR9-MyD88 block: blocks human TLR9 binding to MyD88; Q9NR96+Q99836; CHO BLA complementation TLR9-MyD88, CCF4 FRET ratio; inhibition, % at 4.98 µM; 340,000 compounds, 0.21% hits; AID 504734;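 active means inhibition above the mean over all tested compounds plus 3 SD, cut at about 21% in these data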;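 further: 0% = DMSO only wells and 100% = clavulanate BLA inhibitor control wells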
MT1-MMP act inh: inhibitors of human MT1-MMP activation. HT1080 RFP-PRO-GFP cells, GFP/RFP ratio fluorescence, overnight; percent of plate control window, DMSO zero. GFP/RFP ratio change, % at 20 µM. P50281. AID 651647. 360,000 compounds, 0.061% hits;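 active means GFP/RFP ratio change of at least 30% with cell ATP level not reduced by more than half and red fluorescence within 50% of control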
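Test system: HT1080 cells expressing an RFP-PRO-GFP fluorescent reporter construct / Compound dosing: single-point 20 µM compound, 1% DMSO / Schedule: cells overnight before dosing, compound overnight, 37 °C, 5% CO2 / Evaluation: GFP/RFP fluorescence ratio / Control set: DMSO and RFP-L50D-GFP cell wells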
NOD2-RIPK2 inh: inhibitors of human NOD2-RIPK2 interaction; AID 624267; CHO BLA complementation NOD2-RIPK2, CCF4 ratio; 360,000 compounds, 0.38% hits; inhibition, % at 4.98 µM; in the data active means inhibition above about 21%;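 further: 0% = vehicle only and 100% = reference blocker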
Target sequence (O43353 whole entry, looked up): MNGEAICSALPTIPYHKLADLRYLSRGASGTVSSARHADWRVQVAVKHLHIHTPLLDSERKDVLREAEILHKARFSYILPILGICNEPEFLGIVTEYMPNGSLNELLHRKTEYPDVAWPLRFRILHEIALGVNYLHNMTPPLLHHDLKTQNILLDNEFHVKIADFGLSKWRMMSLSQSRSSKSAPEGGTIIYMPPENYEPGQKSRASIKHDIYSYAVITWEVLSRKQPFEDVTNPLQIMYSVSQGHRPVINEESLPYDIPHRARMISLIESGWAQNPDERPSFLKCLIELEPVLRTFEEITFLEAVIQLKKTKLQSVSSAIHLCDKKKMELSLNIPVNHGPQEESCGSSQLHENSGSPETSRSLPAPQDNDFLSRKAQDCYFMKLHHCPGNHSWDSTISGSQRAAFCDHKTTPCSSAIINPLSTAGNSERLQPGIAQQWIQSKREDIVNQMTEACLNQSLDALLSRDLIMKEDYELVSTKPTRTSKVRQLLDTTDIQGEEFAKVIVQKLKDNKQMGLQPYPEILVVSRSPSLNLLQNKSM
TLR9-MyD88 conf: TLR9-MyD88 interaction inhibition, confirmation; shares compounds with TLR9-MyD88 block; CHO TLR9/MyD88 BLA complementation, CCF4 FRET ratio; inhibition, % at 4.98 µM; 680 compounds, 51% hits;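 active means mean inhibition across three repeats above about 21% taken from the earlier screen, limit read from the data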;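 further: blue over green emission ratio reports constitutive TLR9 MyD88 association via BLA complementation; 0% = DMSO vehicle wells and 100% = clavulanate BLA inhibitor wells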
BLA counter-1: non-selective beta-lactamase inhibitors in TLR9-MyD88 counter-screen; AID 540251; CHO-BLA cells, CCF4 FRET ratio, BLA reporter; shares compounds with TLR9-MyD88 block; 680 compounds, 7% hits; inhibition, % at 4.98 µM;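 active means mean inhibition above a 50% cutoff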;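 further: counterscreen of TLR9-MyD88 hits on CMV-driven BLA in CHO-K1 cells; 0% = DMSO alone and 100% = clavulanate blocking BLA; higher means less blue over green ratio so more BLA blockade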
TLR9 CHO cytotox: CHO cell toxicity counter-screen for TLR9-MyD88 inhibitors | inhibition, % at 4.98 µM | 680 compounds, 39% hits | shares compounds with TLR9-MyD88 block | TLR9-MyD88 CHO cells cytotoxicity, luminescence | AID 588336; in the data active means inhibition above about 11%
NOD2 RIPK2 conf: confirmation of human NOD2-RIPK2 interaction inhibitors | 1,200 compounds, 70% hits | inhibition, % at 4.98 µM | shares compounds with NOD2-RIPK2 inh | AID 624370 | CHO cells, NOD2-RIPK2 BLA complementation, CCF4 FRET;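 active means mean inhibition across replicates above a set limit taken from the earlier primary screen, cut at about 21% in these data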;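 further: 0% = DMSO-only wells and the high end = clavulanate BLA-blocked wells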
BLA counter-2: NOD2-RIPK2 counterscreen BLA reporter activity; shares compounds with NOD2-RIPK2 inh; CHO BLA reporter, CCF4 FRET ratio; inhibition, % at 4.98 µM; 1,200 compounds, 57% hits; AID 624371;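 active means mean inhibition above the low-control mean inhibition plus three low-control SD, cut at about 11% in these data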;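 further: 0% = DMSO only wells and 100% = clavulanate high control wells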
Numbers without * were called inactive; nt = not tested or not shown. The list is not random: actives were taken first. Their share in the collection is about 0.99%.

SMILES | TLR4-MyD88 BLA | SKN-1 block | TLR9-MyD88 block | MT1-MMP act inh | NOD2-RIPK2 inh | TLR9-MyD88 conf | BLA counter-1 | TLR9 CHO cytotox | NOD2 RIPK2 conf | BLA counter-2
O=c1c2ccccc2sn1-c1cccc(Cl)c1 | nt | 1.9 | 10.7 | -2.3 | 0.8 | nt | nt | nt | nt | nt
CCn1c(=O)c([N+](=O)[O-])c(Cl)c2ccccc21 | 9.5 | -9.3 | 44.2* | 14.5 | 88.2* | 61.8* | 9.0 | 96.5* | 96.0* | 22.4*
Cc1ccc(C2=CC(c3ccc(C)cc3)n3ncnc3N2)cc1 (stereo not drawn) | nt | 6.8 | 25.6* | -18.8 | 45.9* | 14.7 | 17.5 | -4.6 | 33.1* | 34.7*
CCC1=Nc2cc(C(=O)NCCN3CCOCC3)ccc2Sc2ccccc21 | nt | -7.5 | 7.0 | 2.6 | 1.0 | nt | nt | nt | nt | nt
CC(=O)Nc1ccc(NC(=O)c2nc(S(=O)(=O)Cc3ccccc3)ncc2Cl)cc1 | nt | 14.8 | 34.0* | 1.9 | 51.2* | 36.0* | 30.3 | 95.3* | 49.5* | 34.3*
COc1ccc(NC(=O)C(Cl)=C(Cl)Cl)cn1 | 1.7 | 0.0 | 5.7 | -0.3 | -3.4 | nt | nt | nt | nt | nt
O=C(COC(=O)c1c(F)cccc1F)Nc1ccc2[nH]c(=O)[nH]c2c1 | -8.9 | -5.5 | 3.9 | -1.3 | -1.7 | nt | nt | nt | nt | nt
Cc1c(Cl)cnc(NC(=O)COC(=O)C2CC3CCCC(C2)C3=O)c1Cl (stereo not drawn) | nt | 2.6 | 0.4 | -5.4 | 7.0 | nt | nt | nt | nt | nt
CNC(=O)CSc1nc2ccccc2c(=O)n1-c1cc(OC)ccc1OC | nt | -1.1 | -1.9 | 2.5 | 8.4 | nt | nt | nt | nt | nt
CCCCNC(=O)Cn1cnc2sc(C)c(S(=O)(=O)N3CCN(c4ccccc4OC)CC3)c2c1=O | nt | -2.4 | 4.7 | -1.2 | 2.1 | nt | nt | nt | nt | nt
CCN(CC)c1ccc2c(C)cc(=O)oc2c1 | nt | 7.9 | -19.1 | 1.1 | -8.3 | nt | nt | nt | nt | nt
CCC(C)Sc1ccc(-c2nc3cnccn3c2NC2CCCCC2)cc1 (stereo not drawn) | nt | 15.1 | 34.6* | -28.7 | 26.6* | 46.0* | 48.4 | 2.8 | 64.9* | 72.1*
O=C1C=CC2(O[C@H](c3ccccc3)[C@@H](c3ccccc3)O2)[C@H](Sc2ccccc2O)C1 | nt | 2.8 | 39.8* | -7.1 | 92.0* | 38.4* | 23.3 | 99.7* | 90.7* | 39.6*
O=[N+]([O-])c1c(Nc2ccc(O)cc2)cc(Cl)c2nonc12 | nt | 10.5 | 48.9* | -4.9 | 121.8* | 59.5* | -17.1 | 97.1* | 120.2* | 25.0*
Cn1c(=O)[nH]c(=O)c2c1nc([N+](=O)[O-])n2Cc1ccccc1 | nt | -2.4 | 21.8* | 5.3 | 59.2* | 25.7* | 10.2 | 99.4* | 31.0* | 7.2
CCn1nc(C)cc1-c1nnc(SCC(=O)Nc2ccccc2)n1CCCOC | nt | -9.1 | 10.1 | -1.7 | 3.5 | nt | nt | nt | nt | nt
CCS(=O)(=O)c1ncc(Cl)c(C(=O)Nc2ccc(C)cc2)n1 | nt | -6.7 | 45.0* | 3.4 | 61.3* | 42.5* | 35.8 | 95.0* | 64.7* | 37.8*
Nc1c(C(=O)Nc2ccccc2F)sc2nc(-c3cccnc3)ccc12 | nt | 12.1 | 38.3* | -16.5 | 21.3* | 28.0* | 29.5 | 4.0 | 46.1* | 63.8*
O=[N+]([O-])c1ccc(N(c2ccccc2)c2ccccc2)cc1 | 24.0 | 17.0 | 38.7* | -10.1 | 58.2* | 32.5* | 33.8 | 6.4 | 61.5* | 61.3*
COc1ccc2nc(C3CCCCC3)c3c(c2c1)CCC3 | nt | 14.2 | -2.9 | 4.6 | -1.5 | nt | nt | nt | nt | nt
CC(C=CC(O)=C1C(=O)CNC1=O)=C[C@@H](C)C1OC2(C)OC(C(=O)C3O[C@@]32C)C1C (stereo partly drawn) | nt | 12.9 | nt | 1.5 | -8.4 | nt | nt | nt | nt | nt
COc1ccc(O)c(/C=N/NC(=S)Nc2cccc(S(=O)(=O)N(C)C)c2)c1 | 1.6 | 1.4 | 25.6* | 1.4 | 24.9* | 12.0 | 8.5 | 32.4* | 17.2 | 21.4*
CN(CCO)c1cc(Sc2nc3ccccc3s2)c2nonc2c1[N+](=O)[O-] | 9.0 | -3.0 | 47.4* | 2.8 | 90.9* | 66.7* | 9.3 | 98.7* | 97.8* | 33.0*
O=C(c1ccc(Cl)c(Cl)c1)N1CCOCC1 | -1.8 | -9.0 | 3.3 | -0.5 | -11.2 | nt | nt | nt | nt | nt
CSc1nnc(NC(=O)c2nc(S(=O)(=O)Cc3ccccc3F)ncc2Cl)s1 | nt | 5.1 | 5.4 | -1.5 | 7.2 | nt | nt | nt | nt | nt
SMILES | TLR4-MyD88 BLA | SKN-1 block | TLR9-MyD88 block | MT1-MMP act inh | NOD2-RIPK2 inh | TLR9-MyD88 conf | BLA counter-1 | TLR9 CHO cytotox | NOD2 RIPK2 conf | BLA counter-2
COc1ccc(-c2cc3ccc(O)cc3oc2=O)cc1OC | nt | 6.6 | 40.1* | 1.1 | 51.9* | 28.1* | 35.8 | 1.5 | 56.1* | 59.6*
O=c1oc2ccccc2c(Cl)c1CN1CCCCC1 | -6.6 | -2.5 | 23.2* | -2.1 | 40.2* | 74.8* | 17.1 | 96.5* | 94.9* | 14.1*
CCCCN(C(=O)C1CCCC1)c1c(N)n(CC(C)C)c(=O)[nH]c1=O | nt | -10.6 | -2.5 | 3.2 | -13.9 | nt | nt | nt | nt | nt
CCOc1ccc2nc(SCC(=O)NNC(=O)c3ccco3)c(C)cc2c1 | nt | 15.4 | -15.2 | 1.9 | 1.5 | nt | nt | nt | nt | nt
COc1cc(C(=O)N(Cc2ccccc2)c2cccc(C)c2)ccc1OCC(=O)N1CCOCC1 | nt | 1.9 | -6.0 | 0.3 | -6.7 | nt | nt | nt | nt | nt
C[C@@H]1[C@@H](Sc2ccccc2)CC(=O)O[C@@H]1c1ccc(-c2ccccc2)cc1 | nt | 3.1 | 6.6 | 1.7 | 1.5 | nt | nt | nt | nt | nt
O=C(Nc1ccc(-c2nc3ccccc3c(=O)o2)cc1)c1ccco1 | 0.3 | 2.6 | -12.6 | 6.9 | -15.8 | nt | nt | nt | nt | nt
O=C(OCc1cnc(Cl)s1)c1ccccc1Cl | -15.4 | -1.1 | -2.3 | 2.9 | 4.5 | nt | nt | nt | nt | nt
COc1cccc(CN2C(=O)c3cccc(N)c3C2=O)c1 | 23.0 | 1.3 | 28.4* | -5.3 | 35.9* | 11.2 | 16.6 | -2.5 | 37.6* | 46.6*
O=C1CC(Sc2nnnn2-c2ccccc2)C(=O)N1c1cccc(Cl)c1 (stereo not drawn) | 4.9 | -1.6 | 21.6* | 4.5 | 56.6* | 11.5 | 3.0 | 98.4* | 57.8* | 12.3*
CCOc1ccc2cc(/C=C/C(=O)c3ccco3)c(Cl)nc2c1 | 35.8* | 7.3 | 29.2* | -74.3 | 26.6* | 7.9 | 3.6 | 2.8 | 5.5 | 10.2
